In ChEMBL document CHEMBL1131250 (J Med Chem, 1998):

Legend:
D(4) dopamine receptor [1] = molecular target: T1, D(4) dopamine receptor (Homo sapiens, UniProt P21917); test: The compound was tested for CNS binding affinity towards Dopamine receptor D4 from cloned Human membranes; Inactive
T1 sequence (P21917 whole entry): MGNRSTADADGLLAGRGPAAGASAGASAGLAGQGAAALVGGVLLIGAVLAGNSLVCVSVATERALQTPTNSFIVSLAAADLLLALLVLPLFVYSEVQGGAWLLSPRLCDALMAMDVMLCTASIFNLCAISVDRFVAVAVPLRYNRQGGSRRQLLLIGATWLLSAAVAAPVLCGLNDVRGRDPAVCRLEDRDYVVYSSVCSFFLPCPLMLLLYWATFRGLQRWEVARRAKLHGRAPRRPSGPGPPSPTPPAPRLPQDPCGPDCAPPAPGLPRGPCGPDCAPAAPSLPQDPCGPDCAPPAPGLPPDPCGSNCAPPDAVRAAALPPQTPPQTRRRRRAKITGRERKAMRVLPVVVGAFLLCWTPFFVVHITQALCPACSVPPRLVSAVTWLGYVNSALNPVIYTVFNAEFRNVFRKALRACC

D(2) dopamine receptor [2] = molecular target: T2, D(2) dopamine receptor (Homo sapiens, UniProt P14416); test: The compound was tested for CNS binding affinity towards Dopamine receptor D2 from cloned Human membranes.
T2 sequence (P14416 whole entry): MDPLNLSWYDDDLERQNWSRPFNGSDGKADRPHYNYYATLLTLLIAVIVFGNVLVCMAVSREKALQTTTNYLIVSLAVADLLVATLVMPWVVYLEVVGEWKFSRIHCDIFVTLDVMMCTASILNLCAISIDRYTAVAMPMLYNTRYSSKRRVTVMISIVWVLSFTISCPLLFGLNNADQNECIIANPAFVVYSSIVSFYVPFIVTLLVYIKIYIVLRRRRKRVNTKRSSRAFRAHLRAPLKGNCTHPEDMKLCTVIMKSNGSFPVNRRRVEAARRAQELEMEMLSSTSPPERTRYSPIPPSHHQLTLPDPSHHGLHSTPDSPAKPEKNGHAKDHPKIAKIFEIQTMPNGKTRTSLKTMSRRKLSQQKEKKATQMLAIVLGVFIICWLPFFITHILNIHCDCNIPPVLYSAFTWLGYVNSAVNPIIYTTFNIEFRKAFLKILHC
Summary of the method: (§1)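 Radioligand binding on membranes from cloned human receptors (5-HT1A, 5-HT2A, D2, D4). Ki values reported.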

Cavia porcellus [3] = test: The compound (25umol/kg, sc) was tested for hypothermic response for 60 mins in Guinea pig; format: functional
Summary of the method: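 Guinea pigs received compound subcutaneously (doses 25–100 μmol/kg across groups), and body temperature change was read at 30 and 60 min after dosing. The hypothermic response is the difference in °C from vehicle-treated controls, reported as mean ± SEM (n = 4–5), with significance tested against vehicle.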

[4] = molecular target: T3, 5-hydroxytryptamine receptor 1A (Homo sapiens, UniProt P08908); test: The compound was tested for CNS binding affinity towards 5-hydroxytryptamine 1A receptor from cloned Human membranes; summary of the method: as §1
T3 sequence (P08908 whole entry): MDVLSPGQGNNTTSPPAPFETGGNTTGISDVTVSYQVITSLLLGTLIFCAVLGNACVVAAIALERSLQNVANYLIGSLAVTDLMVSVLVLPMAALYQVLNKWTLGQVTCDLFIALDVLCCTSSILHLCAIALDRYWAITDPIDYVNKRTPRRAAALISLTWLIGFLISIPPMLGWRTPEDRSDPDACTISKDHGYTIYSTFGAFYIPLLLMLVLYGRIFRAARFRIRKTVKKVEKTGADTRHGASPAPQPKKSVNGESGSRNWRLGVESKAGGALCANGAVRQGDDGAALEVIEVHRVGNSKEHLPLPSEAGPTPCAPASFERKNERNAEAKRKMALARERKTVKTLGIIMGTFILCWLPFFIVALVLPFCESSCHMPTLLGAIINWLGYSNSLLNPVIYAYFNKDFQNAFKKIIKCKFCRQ

[5] = molecular target: 5-hydroxytryptamine receptor 1B (Gorilla gorilla, UniProt Q9N2B7); test: The compound was tested for CNS binding affinity towards 5-hydroxytryptamine 1B receptor from cloned gorilla membranes expressed in cultured HEK 293 cells; format: cell-based, HEK293
5-hydroxytryptamine receptor 1B, sequence (Q9N2B7 whole entry): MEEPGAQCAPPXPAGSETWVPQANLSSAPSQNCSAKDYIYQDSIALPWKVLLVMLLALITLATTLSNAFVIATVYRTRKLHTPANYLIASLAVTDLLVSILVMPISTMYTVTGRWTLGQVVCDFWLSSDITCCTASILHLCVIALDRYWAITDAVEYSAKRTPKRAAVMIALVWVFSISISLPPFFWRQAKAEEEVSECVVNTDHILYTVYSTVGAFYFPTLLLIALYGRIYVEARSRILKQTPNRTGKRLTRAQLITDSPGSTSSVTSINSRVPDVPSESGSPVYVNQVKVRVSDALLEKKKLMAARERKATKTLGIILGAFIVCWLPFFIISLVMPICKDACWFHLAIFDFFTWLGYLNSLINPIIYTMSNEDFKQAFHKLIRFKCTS

D(2) dopamine receptor [6] = molecular target: T2, D(2) dopamine receptor; test: The compound was tested for CNS binding affinity towards Dopamine receptor D2 from cloned Human membranes; summary of the method: as §1
D(4) dopamine receptor [7] = molecular target: T1, D(4) dopamine receptor; test: The compound was tested for CNS binding affinity towards Dopamine receptor D4 from cloned Human membranes; summary of the method: as §1
Cavia porcellus [8] = test: The compound (50umol/kg, sc) was tested for hypothermic response for 60 mins and in Guinea pig; format: functional
Summary of the method: (§2)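 Guinea pigs dosed subcutaneously. Body temperature change read at 30 and 60 min after dosing. Response given as the difference in °C from vehicle-treated controls, as mean ± SEM, n = 4-5 per group. Significance tested against vehicle.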

[9] = molecular target: T3, 5-hydroxytryptamine receptor 1A; test: The compound was tested for CNS binding affinity towards 5-hydroxytryptamine 1A receptor from cloned Human membranes.; summary of the method: as §1
Cavia porcellus [10] = test: The compound (50umol/kg, sc) was tested for hypothermic response for 30 mins in Guinea pig; format: functional; summary of the method: as §2
D(4) dopamine receptor [11] = molecular target: T1, D(4) dopamine receptor; test: The compound was tested for CNS binding affinity towards Dopamine receptor D4 from cloned Human membranes.; summary of the method: as §1
[12] = molecular target: T4, 5-hydroxytryptamine receptor 2A (Homo sapiens, UniProt P28223); test: The compound was tested for CNS binding affinity towards 5-hydroxytryptamine 2A receptor from cloned Human membranes
T4 sequence (P28223 whole entry): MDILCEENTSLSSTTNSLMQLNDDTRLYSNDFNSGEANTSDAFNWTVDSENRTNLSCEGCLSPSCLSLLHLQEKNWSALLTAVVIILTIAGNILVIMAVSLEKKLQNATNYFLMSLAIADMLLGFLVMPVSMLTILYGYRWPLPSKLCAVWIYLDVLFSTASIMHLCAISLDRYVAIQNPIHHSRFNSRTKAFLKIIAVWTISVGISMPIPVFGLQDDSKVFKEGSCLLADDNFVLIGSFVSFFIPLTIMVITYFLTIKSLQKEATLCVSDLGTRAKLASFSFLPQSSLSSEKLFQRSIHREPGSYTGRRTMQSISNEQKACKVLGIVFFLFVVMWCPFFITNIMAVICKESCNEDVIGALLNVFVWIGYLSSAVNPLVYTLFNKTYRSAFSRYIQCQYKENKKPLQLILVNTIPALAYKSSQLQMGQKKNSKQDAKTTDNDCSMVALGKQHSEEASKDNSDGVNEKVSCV

[13] = molecular target: T4, 5-hydroxytryptamine receptor 2A; test: The compound was tested for CNS binding affinity towards 5-hydroxytryptamine 2A receptor from cloned Human membranes.; summary of the method: as §1
Cavia porcellus [14] = test: The compound (100umol/kg, sc) was tested for hypothermic response for 30 mins in Guinea pig; format: functional; summary of the method: as §2
Cavia porcellus [15] = test: The compound (100umol/kg, sc) was tested for hypothermic response for 60 mins and in Guinea pig; format: functional; summary of the method: as §2
Cavia porcellus [16] = test: The compound (25umol/kg, sc) was tested for hypothermic response for 60 mins and in Guinea pig; format: functional; summary of the method: as §2
Cavia porcellus [17] = test: The compound (25umol/kg, sc) was tested for hypothermic response for 30 mins in Guinea pig; format: functional; summary of the method: as §2

Row | Structure (SMILES) | Ki (D(4) dopamine receptor [1]) | Ki (D(2) dopamine receptor [2]) | Ki [5] | Ki [9] | also measured
1 | CNS(=O)(=O)Cc1ccc2[nH]cc(CCN(C)C)c2c1 | Not Active | > 0.218 µM | – | – | Hypothermic effect (Cavia porcellus [3]): -0.14
2 | COc1ccc(N2CCN(CCC3OCCc4cc(C(N)=O)ccc43)CC2)cc1 (configuration not stated) | – | – | 5.86 µM | – | Ki [4]: 2.46 µM; Ki (D(2) dopamine receptor [6]): 0.348 µM; Ki (D(4) dopamine receptor [7]): 1.05 µM
3 | COc1ccc(N2CCN(CC[C@@H]3OCCc4cc(C(N)=O)ccc43)CC2)cc1 | Not Active | 0.325 µM | 3.02 µM | 0.967 µM | Hypothermic effect (Cavia porcellus [8]): -1.14 °C; Hypothermic effect (Cavia porcellus [10]): -1.42 °C
4 | COc1ccc(N2CCN(CCC3OCCc4ccccc43)CC2)cc1 (configuration not stated) | – | 1.43 µM | 7.24 µM | 0.899 µM | Ki (D(4) dopamine receptor [11]): 0.0024 µM; Ki [12]: 0.076 µM
5 | CNC(=O)c1ccc2c(c1)CCO[C@@H]2CCN1CCN(c2ccc(OC)cc2)CC1 | Not Active | 0.158 µM | 150 µM | > 3.36 µM | Ki [13]: 0.586 µM
6 | CNC(=O)c1ccc2c(c1)CCO[C@H]2CCN1CCN(c2ccc(OC)cc2)CC1 | – | 0.241 µM | 5.78 µM | 1.09 µM | Hypothermic effect (Cavia porcellus [8]): -2.34 °C; Ki (D(4) dopamine receptor [11]): > 3.7 µM; Hypothermic effect (Cavia porcellus [14]): -1.38 °C; Hypothermic effect (Cavia porcellus [15]): -1.52 °C; Hypothermic effect (Cavia porcellus [16]): -0.54 °C; Hypothermic effect (Cavia porcellus [17]): -0.8 °C; Hypothermic effect (Cavia porcellus [10]): -1.84 °C; Ki [12]: 0.168 µM
7 | COc1ccc(N2CCN(CC[C@H]3OCCc4cc(C(N)=O)ccc43)CC2)cc1 | – | 0.386 µM | 26 µM | > 3.36 µM | –
